Legend:
[1] = Platelet P2T receptor antagonist activity in human platelet assay; type: functional
Summary of the method: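 Human washed platelets in modified Tyrode buffer, stimulated to aggregate with ADP; aggregation followed turbidimetrically. Inhibition measured across a concentration range, pIC50 calculated from the concentration-response. Mean of four determinations (nine for one compound).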

Rattus norvegicus = species: Rattus norvegicus; assay: Recovery of ADP-induced platelet aggregation 20 minutes post dose. mean of four determinations and spread of results; type: functional
Summary of the method: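 Anesthetized rat; ADP-induced platelet aggregation measured 20 min after dosing to gauge recovery of aggregation (functional kinetics). Mean of four determinations, with spread of results.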

CCCSc1nc(NCCOC)c2ncn([C@@H]3O[C@H](COP(=O)(O)OP(=O)(O)C(Cl)(Cl)P(=O)(O)O)[C@@H](O)[C@H]3O)c2n1
Log IC50 [1]: -7.81
Recovery of ADP-induced platelet aggregation (Rattus norvegicus): 48%

Nc1nc(SCCC(F)(F)F)nc2c1ncn2[C@@H]1O[C@H](COP(=O)(O)OP(=O)(O)C(Cl)(Cl)P(=O)(O)O)[C@@H](O)[C@H]1O
Log IC50 [1]: -8.87

CCCSc1nc(N)c2ncn([C@@H]3O[C@H](COP(=O)(O)OP(=O)(O)C(F)(F)P(=O)(O)O)[C@@H](O)[C@H]3O)c2n1
Log IC50 [1]: -8.16

Nc1ncnc2c1ncn2[C@@H]1O[C@H](COP(=O)(O)OP(=O)(O)C(Cl)(Cl)P(=O)(O)O)[C@@H](O)[C@H]1O
Log IC50 [1]: -3.5

CCCSc1nc(N)c2ncn([C@@H]3O[C@H](COP(=O)(O)OP(=O)(O)C(Cl)(Cl)P(=O)(O)O)[C@@H](O)[C@H]3O)c2n1
Log IC50 [1]: -8.6
Recovery of ADP-induced platelet aggregation (Rattus norvegicus): 93%

O=P(O)(OC[C@H]1O[C@@H](n2cnc3c(NCC(F)(F)F)nc(SCCC(F)(F)F)nc32)[C@H](O)[C@@H]1O)OP(=O)(O)C(Cl)(Cl)P(=O)(O)O
Log IC50 [1]: -9.14
Recovery of ADP-induced platelet aggregation (Rattus norvegicus): 6%

CCSc1nc(N)c2ncn([C@@H]3O[C@H](COP(=O)(O)OP(=O)(O)C(Cl)(Cl)P(=O)(O)O)[C@@H](O)[C@H]3O)c2n1
Log IC50 [1]: -6.53

CCCSc1nc(NCC(F)(F)F)c2ncn([C@@H]3O[C@H](COP(=O)(O)OP(=O)(O)C(Cl)(Cl)P(=O)(O)O)[C@@H](O)[C@H]3O)c2n1
Log IC50 [1]: -9.48
Recovery of ADP-induced platelet aggregation (Rattus norvegicus): 10%

CCCSc1nc(NCCSC)c2ncn([C@@H]3O[C@H](COP(=O)(O)OP(=O)(O)C(Cl)(Cl)P(=O)(O)O)[C@@H](O)[C@H]3O)c2n1
Log IC50 [1]: -9.42
Recovery of ADP-induced platelet aggregation (Rattus norvegicus): 33%

CSCCNc1nc(SCCC(F)(F)F)nc2c1ncn2[C@@H]1O[C@H](COP(=O)(O)OP(=O)(O)C(Cl)(Cl)P(=O)(O)O)[C@@H](O)[C@H]1O [CANGRELOR]
Log IC50 [1]: -9.35
Recovery of ADP-induced platelet aggregation (Rattus norvegicus): 79%

COCCNc1nc(SCCC(F)(F)F)nc2c1ncn2[C@@H]1O[C@H](COP(=O)(O)OP(=O)(O)C(Cl)(Cl)P(=O)(O)O)[C@@H](O)[C@H]1O
Log IC50 [1]: -8.02
Recovery of ADP-induced platelet aggregation (Rattus norvegicus): 64%

Nc1ncnc2c1ncn2[C@@H]1O[C@H](COP(=O)(O)OP(=O)(O)C(F)(F)P(=O)(O)O)[C@@H](O)[C@H]1O
Log IC50 [1]: -3.5
